Reference: ChEMBL document CHEMBL3098020, “Synthesis and biological evaluation of novel 2-amino-3-aroyl-4-neopentyl-5-substituted thiophene derivatives as allosteric enhancers of the A₁ adenosine receptor” (Bioorg Med Chem, 2014)

Assays:
[1] = target: T1, Adenosine receptor A1 (Homo sapiens) (UniProt P30542); experiment: Potentiation of [3H]CCPA binding to human adenosine A1 receptor expressed in CHO cell membranes at 10 uM after 90 mins relative to [3H]CCPA-treated control
T1 sequence (whole entry): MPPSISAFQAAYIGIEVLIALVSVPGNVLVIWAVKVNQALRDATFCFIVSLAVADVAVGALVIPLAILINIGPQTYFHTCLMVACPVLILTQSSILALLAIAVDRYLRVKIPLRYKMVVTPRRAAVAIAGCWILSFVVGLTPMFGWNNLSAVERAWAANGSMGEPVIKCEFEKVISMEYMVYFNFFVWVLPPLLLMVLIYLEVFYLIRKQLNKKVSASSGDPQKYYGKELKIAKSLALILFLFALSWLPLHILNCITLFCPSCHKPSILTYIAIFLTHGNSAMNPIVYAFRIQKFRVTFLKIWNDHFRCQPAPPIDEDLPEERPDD

[2] = target: T1, Adenosine receptor A1 (Homo sapiens); experiment: Displacement of [3H]-DPCPX from human adenosine A1 receptor expressed in CHO cell membranes at 10 uM by scintillation counting analysis relative to control
Method in brief: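 hA1-CHO membranes, pretreated with adenosine deaminase, in 50 mM Tris-HCl pH 7.4 with 1 nM [³H]DPCPX. Incubated 120 min at 25 °C. Compound 10 µM added from 100-fold DMSO stock, 1% DMSO final. Bound ligand collected on glass-fibre filters and counted by scintillation; percent inhibition of specific binding.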

[3] = target: T1, Adenosine receptor A1 (Homo sapiens); experiment: Potentiation of CCPA-induced displacement of [3H]-DPCPX from human adenosine A1 receptor expressed in CHO cell membranes at 10 uM after 90 mins relative to CCPA-treated control
Method in brief: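 CCPA (0.01 nM–1 µM) competition against [³H]DPCPX in hA1-CHO membranes, with or without compound at 10 µM. Nonspecific binding defined with 1 µM DPCPX. Ki calculated from IC50 by the Cheng-Prusoff equation; CCPA Ki shift given as fold change; three experiments.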

[4] = target: Adenosine receptor A2a (Homo sapiens) (UniProt P29274); experiment: Displacement of [3H]-ZM241385 from human adenosine A2A receptor expressed in CHO cell membranes at 10 uM by scintillation counting analysis relative to control
Method in brief: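 A2A-expressing CHO membranes, pretreated with adenosine deaminase, in 50 mM Tris-HCl, 10 mM MgCl₂ pH 7.4 with 1 nM [³H]ZM 241385. Incubated 60 min at 4 °C. Compound 10 µM in 1% DMSO final. Filtration and scintillation counting; percent inhibition of specific binding.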

[5] = target: T2, Adenosine receptor A3 (Homo sapiens) (UniProt P0DMS8); experiment: Displacement of [3H]-MRE-3008-F20 from human adenosine A3 receptor expressed in CHO cell membranes at 10 uM by scintillation counting analysis relative to control
T2 sequence (whole entry): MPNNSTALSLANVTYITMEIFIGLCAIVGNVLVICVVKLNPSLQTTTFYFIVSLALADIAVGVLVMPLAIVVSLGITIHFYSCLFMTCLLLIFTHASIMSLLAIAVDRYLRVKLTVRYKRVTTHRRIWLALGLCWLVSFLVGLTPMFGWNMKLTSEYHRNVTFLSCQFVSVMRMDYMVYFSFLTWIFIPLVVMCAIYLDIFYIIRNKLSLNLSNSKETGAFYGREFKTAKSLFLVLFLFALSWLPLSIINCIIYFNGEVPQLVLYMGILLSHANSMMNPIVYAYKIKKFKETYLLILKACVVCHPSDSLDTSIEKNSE
Method in brief: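 A3-expressing CHO membranes in 50 mM Tris-HCl, 10 mM MgCl₂, 1 mM EDTA pH 7.4 with 2 nM [³H]MRE-3008-F20. Incubated 120 min at 4 °C. Compound 10 µM in 1% DMSO final. Filtration and scintillation counting; percent inhibition of specific binding.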

[6] = target: T1, Adenosine receptor A1 (Homo sapiens); experiment: Allosteric enhancement of human adenosine A1 receptor expressed in CHO cells assessed as inhibition of forskolin-stimulated cAMP production at 100 nM preincubated for 10 mins followed by forskolin challenge measured after 5 mins by scintillation counting analysis in presence of CCPA relative to control; type: functional, cell-based
Method in brief: (§1)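 hA1-CHO cells (10⁶ cells/mL) in phosphate buffer with adenosine deaminase 1.0 IU/mL and Ro 20-1724 0.5 mM, preincubated 10 min at 37 °C. Compound added for 10 min, alone or at 100 nM with CCPA 1 pM. Forskolin 1 µM added for 5 min, stopped with cold 6% TCA. cAMP measured by [³H]-cAMP competition protein-binding assay; percent inhibition versus control; three experiments.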

[7] = target: T1, Adenosine receptor A1 (Homo sapiens); experiment: Allosteric enhancement of human adenosine A1 receptor expressed in CHO cells assessed as inhibition of forskolin-stimulated cAMP production at 10 uM preincubated for 10 mins followed by forskolin challenge measured after 5 mins by scintillation counting analysis relative to control; type: functional, cell-based; method in brief: as §1

Adenosine receptor A2a (Homo sapiens), sequence (P29274 whole entry): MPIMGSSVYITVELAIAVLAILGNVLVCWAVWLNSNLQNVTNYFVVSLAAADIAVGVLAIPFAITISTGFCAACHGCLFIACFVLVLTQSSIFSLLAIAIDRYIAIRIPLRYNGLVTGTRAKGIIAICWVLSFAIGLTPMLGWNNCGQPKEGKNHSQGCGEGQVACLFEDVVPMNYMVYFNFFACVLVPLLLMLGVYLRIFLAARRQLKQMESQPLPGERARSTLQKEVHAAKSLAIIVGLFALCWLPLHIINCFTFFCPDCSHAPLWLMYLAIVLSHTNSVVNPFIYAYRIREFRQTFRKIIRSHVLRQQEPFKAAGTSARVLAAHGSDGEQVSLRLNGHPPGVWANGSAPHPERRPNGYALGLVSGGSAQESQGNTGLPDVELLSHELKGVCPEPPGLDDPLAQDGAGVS

| fold change (FC) [1] | inhibition [2] [%] | fold change (FC) [3] | inhibition [4] [%] | inhibition [5] [%] | inhibition [6] [%] | inhibition [7] [%] | Compound |
| --- | --- | --- | --- | --- | --- | --- | --- |
| 3.7 | 1 | 2.2 | 1 | 1 | 41 | 37 | CC(C)(C)Cc1c(-c2cccnc2)sc(N)c1C(=O)c1ccc(Cl)cc1 |
| 6.4 | 2 | 4.7 | 1 | 4 | 67 | 62 | CC(C)(C)Cc1c(-c2ccsc2)sc(N)c1C(=O)c1ccc(Cl)cc1 |
| 3.9 | 1 | 1.6 | 6 | 5 | 37 | 35 | CC(C)(C)Cc1csc(N)c1C(=O)c1ccc(Cl)cc1 |
| 3.5 | 1 | 2.2 | 1 | 1 | 43 | 40 | CC(C)(C)Cc1c(-c2ccccn2)sc(N)c1C(=O)c1ccc(Cl)cc1 |
| 1.4 | 1 | 1.1 | 1 | 1 | 19 | 12 | Cc1noc(C)c1-c1sc(N)c(C(=O)c2ccc(Cl)cc2)c1CC(C)(C)C |
| 6.8 | 1 | 4.5 | 2 | 1 | 50 | 48 | CC(C)(C)Cc1c(Br)sc(N)c1C(=O)c1ccc(Cl)cc1 |
| 6.9 | 1 | 4.8 | 1 | 1 | 53 | 51 | CC(C)(C)Cc1c(-c2ccccc2)sc(N)c1C(=O)c1ccc(Cl)cc1 |
| 4.7 | 1 | 4.1 | 1 | 1 | 51 | 47 | Cc1cccc(-c2sc(N)c(C(=O)c3ccc(Cl)cc3)c2CC(C)(C)C)c1 |
| 1.8 | 1 | 1.9 | 1 | 1 | 25 | 21 | Cc1c(Br)sc(N)c1C(=O)c1ccc(Cl)cc1 |
| 3.6 | 1 | 2.4 | 1 | 1 | 48 | 45 | CC(C)(C)Cc1c(Br)sc(N)c1C(=O)c1cccc(Cl)c1 |
| 4 | 1 | 2.8 | 1 | 6 | 46 | 42 | CC(C)(C)Cc1c(-c2ccncc2)sc(N)c1C(=O)c1ccc(Cl)cc1 |

Further lines, the compound ahead of its results:

| Compound | fold change (FC) [1] | inhibition [2] [%] | fold change (FC) [3] | inhibition [4] [%] | inhibition [5] [%] | inhibition [6] [%] | inhibition [7] [%] |
| --- | --- | --- | --- | --- | --- | --- | --- |
| Cc1sc(N)c(C(=O)c2cccc(C(F)(F)F)c2)c1C | 1.3 | 1 | 1.5 | 1 |  |  |  |
| CC(C)(C)Cc1c(-c2c(F)cccc2F)sc(N)c1C(=O)c1ccc(Cl)cc1 | 4.2 | 1 | 2.4 | 2 | 1 | 46 | 45 |
| CC(C)(C)Cc1c(-c2cc(F)ccc2F)sc(N)c1C(=O)c1ccc(Cl)cc1 | 5.3 | 3 | 3.4 | 1 | 1 | 45 | 46 |
| Cc1ccc(C(=O)c2c(N)sc(-c3ccccc3)c2CC(C)(C)C)cc1 | 6.7 | 1 | 5 | 6 | 1 | 61 | 62 |
| COCCOc1ccc(-c2sc(N)c(C(=O)c3ccc(Cl)cc3)c2CC(C)(C)C)cc1 | 5.5 | 1 | 3.3 | 1 | 1 | 55 | 53 |
| COc1cccc(-c2sc(N)c(C(=O)c3ccc(Cl)cc3)c2CC(C)(C)C)c1 | 6.3 | 1 | 5.8 | 2 | 1 | 57 | 55 |
| CC(C)(C)Cc1c(-c2ccccc2)sc(N)c1C(=O)c1ccccc1Cl | 5.4 | 1 | 3.9 | 1 | 1 | 41 | 38 |
| CC(C)Cc1csc(N)c1C(=O)c1ccc(Cl)cc1 | 1.6 | 1 | 3.4 | 1 | 1 | 19 | 17 |
| Nc1sc(-c2ccccc2)c(-c2ccccc2)c1C(=O)c1ccc(Cl)cc1 | 2.1 | 1 | 1.7 | 6 | 1 | 26 | 24 |
| COc1ccc(-c2sc(N)c(C(=O)c3ccc(Cl)cc3)c2C)cc1 | 2.1 | 1 | 1.8 | 1 | 1 | 22 | 24 |
| COc1ccc(-c2sc(N)c(C(=O)c3ccc(C)cc3)c2CC(C)(C)C)cc1 | 7.4 | 1 | 5.4 | 3 | 5 | 60 | 64 |
| Cc1c(-c2ccccc2)sc(N)c1C(=O)c1ccc(Cl)cc1 | 1.5 | 1 | 1.5 | 8 | 1 | 20 | 18 |
| CC(C)(C)Cc1c(-c2ccc(F)cc2F)sc(N)c1C(=O)c1ccc(Cl)cc1 | 5.3 | 1 | 3.6 | 1 | 1 | 49 | 48 |
| CC(C)(C)Cc1c(-c2ccccc2)sc(N)c1C(=O)c1ccc(Cl)cc1Cl | 6.8 | 1 | 4.4 | 1 | 1 | 55 | 52 |
| CC(C)(C)Cc1c(-c2ccc(OC(F)(F)F)cc2)sc(N)c1C(=O)c1ccc(Cl)cc1 | 6.4 | 1 | 4.6 | 1 | 1 | 55 | 56 |
| COc1ccc(-c2sc(N)c(C(=O)c3cccc(Cl)c3)c2CC(C)(C)C)cc1 | 6 | 1 | 3.7 | 1 | 2 | 56 | 53 |
| Cc1sc(N)c(C(=O)c2ccc(Cl)cc2)c1-c1ccccc1 | 1.4 | 1 | 1.6 | 1 | 1 | 21 | 16 |
